Test results taken from ChEMBL document CHEMBL3526002, “Tissue distribution and identification of radioactivity components at elimination phase after oral administration of [¹⁴C]CS-1036, an α-amylase inhibitor, to rats” (Drug Metab Dispos, 2013).

Experiments:
Design in all cases: dose 5 mg/kg, dosed compound name [14C]CS-1036, route oral
Conditions in all cases: in vivo
Lung = experiment: Drug uptake in albino F344/DuCrlCrlj rat lung at 5 mg/kg, po after 4 hrs by liquid scintillation counting; assay type: ADME, organism-based
Liver [1] = experiment: Drug uptake in albino F344/DuCrlCrlj rat liver at 5 mg/kg, po after 4 hrs by liquid scintillation counting; assay type: ADME, organism-based
Aorta = experiment: Drug uptake in albino F344/DuCrlCrlj rat aorta at 5 mg/kg, po after 4 hrs by liquid scintillation counting; assay type: ADME, organism-based
Liver [2] = experiment: Drug uptake in albino F344/DuCrlCrlj rat liver at 5 mg/kg, po after 8 hrs by liquid scintillation counting; assay type: ADME, organism-based
Large intestine [3] = experiment: Drug uptake in albino F344/DuCrlCrlj rat large intestine at 5 mg/kg, po after 8 hrs by liquid scintillation counting; assay type: ADME, organism-based
Blood = experiment: Drug uptake in albino F344/DuCrlCrlj rat blood assessed as ng equivalent of CS-1036 at 5 mg/kg, po after 1 hr by liquid scintillation counting; assay type: ADME, organism-based
Method in brief: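 Male F344/DuCrlCrlj rats (159–167 g; n = 3 per time point) received a single oral dose of [14C]CS-1036 at 5 mg/kg. Blood was taken from the abdominal aorta at 1, 4, 8, 24, 72, 168 and 336 h. Radioactivity was counted by LSC with external-standard efficiency correction. Results were converted to ng equivalent of CS-1036/ml using specific activity and sample volume, and reported as mean + S.D.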

Spleen = experiment: Drug uptake in albino F344/DuCrlCrlj rat spleen assessed as ng equivalent of CS-1036 at 5 mg/kg, po after 1 hr by liquid scintillation counting; assay type: ADME, organism-based
[4] = Drug uptake in albino F344/DuCrlCrlj rat mandibular gland assessed as ng equivalent of CS-1036 at 5 mg/kg, po after 4 hrs by liquid scintillation counting; assay type: ADME, organism-based
Liver [5] = experiment: Drug uptake in albino F344/DuCrlCrlj rat liver assessed as ng equivalent of CS-1036 at 5 mg/kg, po after 72 hrs by liquid scintillation counting; assay type: ADME, organism-based
Kidney = experiment: Drug uptake in albino F344/DuCrlCrlj rat kidney assessed as ng equivalent of CS-1036 at 5 mg/kg, po after 72 hrs by liquid scintillation counting; assay type: ADME, organism-based
Heart [6] = experiment: Drug uptake in albino F344/DuCrlCrlj rat heart at 5 mg/kg, po after 24 hrs by liquid scintillation counting; assay type: ADME, organism-based
Large intestine [7] = experiment: Drug uptake in albino F344/DuCrlCrlj rat large intestine assessed as ng equivalent of CS-1036 at 5 mg/kg, po after 72 hrs by liquid scintillation counting; assay type: ADME, organism-based
[8] = Drug uptake in albino F344/DuCrlCrlj rat urinary bladder assessed as ng equivalent of CS-1036 at 5 mg/kg, po after 72 hrs by liquid scintillation counting; assay type: ADME, organism-based
[9] = Drug uptake in albino F344/DuCrlCrlj rat mandibular gland assessed as ng equivalent of CS-1036 at 5 mg/kg, po after 168 hrs by liquid scintillation counting; assay type: ADME, organism-based
Heart [10] = experiment: Drug uptake in albino F344/DuCrlCrlj rat heart assessed as ng equivalent of CS-1036 at 5 mg/kg, po after 168 hrs by liquid scintillation counting; assay type: ADME, organism-based
Cerebrum [11] = experiment: Drug uptake in albino F344/DuCrlCrlj rat cerebrum at 5 mg/kg, po after 72 hrs by liquid scintillation counting; assay type: ADME, organism-based
Method in brief: (§1)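 Single oral [14C]CS-1036 at 5 mg/kg was given to male rats (159–167 g; n = 3). Cerebrum was collected after aortic bleeding at 1, 4, 8, 24, 72, 168 or 336 h, weighed, and homogenized in 2 volumes of saline. A 0.5 ml aliquot was solubilized in Soluene-350 and counted by LSC with external-standard correction. Results are in ng equivalent/g tissue from specific activity and sample weight.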

Harderian gland = experiment: Drug uptake in albino F344/DuCrlCrlj rat harderian gland at 5 mg/kg, po after 72 hrs by liquid scintillation counting; assay type: ADME, organism-based
[12] = Drug uptake in albino F344/DuCrlCrlj rat thyroid gland at 5 mg/kg, po after 72 hrs by liquid scintillation counting; assay type: ADME, organism-based
Adrenal gland [13] = experiment: Drug uptake in albino F344/DuCrlCrlj rat adrenal gland at 5 mg/kg, po after 72 hrs by liquid scintillation counting; assay type: ADME, organism-based
[14] = Drug uptake in albino F344/DuCrlCrlj rat fat at 5 mg/kg, po after 72 hrs by liquid scintillation counting; assay type: ADME, organism-based, Adipose tissue
Method in brief: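 Male F344/DuCrlCrlj rats (bought at 7 weeks, acclimatized 5–6 days; 159–167 g; n = 3 per time point) received a single oral dose of [14C]CS-1036 at 5 mg/kg. White adipose tissue was collected after abdominal aortic bleeding at 1, 4, 8, 24, 72, 168 or 336 h. Samples were counted by LSC with external-standard efficiency correction. Results were converted to ng equivalents per g from specific activity and sample weight.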

Cerebrum [15] = experiment: Drug uptake in albino F344/DuCrlCrlj rat cerebrum at 5 mg/kg, po after 1 hr by liquid scintillation counting; assay type: ADME, organism-based; method in brief: as §1
Stomach = experiment: Drug uptake in albino F344/DuCrlCrlj rat stomach assessed as ng equivalent of CS-1036 at 5 mg/kg, po after 4 hrs by liquid scintillation counting; assay type: ADME, organism-based
[16] = Drug uptake in albino F344/DuCrlCrlj rat testis assessed as ng equivalent of CS-1036 at 5 mg/kg, po after 168 hrs by liquid scintillation counting; assay type: ADME, organism-based
Large intestine [17] = experiment: Drug uptake in albino F344/DuCrlCrlj rat large intestine assessed as ng equivalent of CS-1036 at 5 mg/kg, po after 168 hrs by liquid scintillation counting; assay type: ADME, organism-based
Cerebellum [18] = experiment: Drug uptake in albino F344/DuCrlCrlj rat cerebellum at 5 mg/kg, po after 1 hr by liquid scintillation counting; assay type: ADME, organism-based
Liver [19] = experiment: Drug uptake in albino F344/DuCrlCrlj rat liver assessed as ng equivalent of CS-1036 at 5 mg/kg, po after 336 hrs by liquid scintillation counting; assay type: ADME, organism-based
Adrenal gland [20] = experiment: Drug uptake in albino F344/DuCrlCrlj rat adrenal gland at 5 mg/kg, po after 1 hr by liquid scintillation counting; assay type: ADME, organism-based
Cerebrum [21] = experiment: Drug uptake in albino F344/DuCrlCrlj rat cerebrum assessed as ng equivalent of CS-1036 at 5 mg/kg, po after 24 hrs by liquid scintillation counting; assay type: ADME, organism-based; method in brief: as §1
Cerebrum [22] = experiment: Drug uptake in albino F344/DuCrlCrlj rat cerebrum at 5 mg/kg, po after 168 hrs by liquid scintillation counting; assay type: ADME, organism-based; method in brief: as §1
Cerebellum [23] = experiment: Drug uptake in albino F344/DuCrlCrlj rat cerebellum at 5 mg/kg, po after 168 hrs by liquid scintillation counting; assay type: ADME, organism-based
Pancreas = experiment: Drug uptake in albino F344/DuCrlCrlj rat pancreas at 5 mg/kg, po after 168 hrs by liquid scintillation counting; assay type: ADME, organism-based
[24] = Drug uptake in albino F344/DuCrlCrlj rat thyroid gland at 5 mg/kg, po after 336 hrs by liquid scintillation counting; assay type: ADME, organism-based
Zone of skin = experiment: Drug uptake in albino F344/DuCrlCrlj rat skin at 5 mg/kg, po after 336 hrs by liquid scintillation counting; assay type: ADME, organism-based
[25] = Drug uptake in albino F344/DuCrlCrlj rat bone marrow at 5 mg/kg, po after 336 hrs by liquid scintillation counting; assay type: ADME, organism-based

Structure (SMILES): C[C@H]1O[C@@H](O[C@H]2[C@H](O)[C@@H](O)[C@@H](O[14C@H]3[14C@H](O)[14CH2]N[14C@@H]3[14CH2]O)O[C@@H]2CO)[C@H](O)[C@@H](O)[C@@H]1O
- Radiolabel recovery (Lung): 37.8 ngequiv/g
- Radiolabel recovery (Liver [1]): 276 ngequiv/g
- Radiolabel recovery (Aorta): 23.9 ngequiv/g
- Radiolabel recovery (Liver [2]): 193 ngequiv/g
- Radiolabel recovery (Large intestine [3]): 7770 ngequiv/g
- Radiolabel recovery (Blood): 9.5 ngequiv/ml
- Radiolabel recovery (Spleen): 57.2 ngequiv/g
- Radiolabel recovery [4]: 9.2 ngequiv/g
- Radiolabel recovery (Liver [5]): 629 ngequiv/g
- Radiolabel recovery (Kidney): 29.7 ngequiv/g
- Radiolabel recovery (Heart [6]): 41.7 ngequiv/g
- Radiolabel recovery (Large intestine [7]): 29.5 ngequiv/g
- Radiolabel recovery [8]: 6.8 ngequiv/g
- Radiolabel recovery [9]: 7 ngequiv/g
- Radiolabel recovery (Heart [10]): 5.9 ngequiv/g
- Radiolabel recovery (Cerebrum [11]): 8.91 ngequiv/g
- Radiolabel recovery (Harderian gland): 119 ngequiv/g
- Radiolabel recovery [12]: 99.1 ngequiv/g
- Radiolabel recovery (Adrenal gland [13]): 99.7 ngequiv/g
- Radiolabel recovery [14]: 194 ngequiv/g
- Radiolabel recovery (Cerebrum [15]): 8.81 ngequiv/g
- Radiolabel recovery (Stomach): 41 ngequiv/g
- Radiolabel recovery [16]: 3.81 ngequiv/g
- Radiolabel recovery (Large intestine [17]): 19 ngequiv/g
- Radiolabel recovery (Cerebellum [18]): 9.35 ngequiv/g
- Radiolabel recovery (Liver [19]): 2.66 ngequiv/g
- Radiolabel recovery (Adrenal gland [20]): 32.2 ngequiv/g
- Radiolabel recovery (Cerebrum [21]): 1.5 ngequiv/g
- Radiolabel recovery (Cerebrum [22]): 6.2 ngequiv/g
- Radiolabel recovery (Cerebellum [23]): 7.12 ngequiv/g
- Radiolabel recovery (Pancreas): 79.2 ngequiv/g
- Radiolabel recovery [24]: 14.5 ngequiv/g
- Radiolabel recovery (Zone of skin): 24.9 ngequiv/g
- Radiolabel recovery [25]: 26.2 ngequiv/g
